Experimental data: ChEMBL document CHEMBL5724801, “EUbOPEN Chemogenomics Library - Multiplex” (2024)
Several values for one entry are separate records, joined by “and”; a condition that tells them apart may be missing. Identical values can stand only once.

System: U2OS
Assay: Multiplex assay against U2OS
Format: toxicity, cell-based
Conditions: human
Procedure, shortened: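 Cells were classed with CellPathfinder machine-learning gating, first as Hoechst high-intensity objects or normal cells, then (normal cells) as healthy, pyknosed or fragmented nuclei, and finally (pyknosed cells) as mitotic or apoptotic. Staining of live cells at seeding used Hoechst33342, BioTracker Green Microtubule Cytoskeleton Dye, MitoTracker Red and Annexin V Alexa Fluor 680, with imaging on a CQ1 microscope at 37°C and 5% CO2 after compound addition. Tubulin, mitochondrial-mass and membrane-permeability phenotypes are per cents of healthy-nucleus cells.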

[1] = 12 h, 1 µM, compound concentration 1 uM
[2] = 12 h, 10 µM, compound concentration 10 uM
[3] = 24 h, 1 µM, compound concentration 1 uM
[4] = 24 h, 10 µM, compound concentration 10 uM
[5] = 48 h, 1 µM, compound concentration 1 uM
[6] = 48 h, 10 µM, compound concentration 10 uM

COCCNc1nc2ccc(C#CC3(O)CCCCC3)cc2n1-c1ccnc(N)n1
Population Apoptotic (%) [1]: 53.85% and 25%
Population Fragmented Nuclei (%) [1]: 1.38% and 4.59%
Population Healthy Nuclei (%) [1]: 91.46% and 77.06%
Population Hoechst High Intensity Objects (%) [1]: 0%
Population Membrane Permeable-Phenotype (%) [1]: 0.9% and 4.76%
Population Mitochondria Different-Phenotype (%) [1]: 0% and 4.76%
Population Mitotic Cells (%) [1]: 46.15% and 75%
Population Normal (%) [1]: 100%
Population Pyknosed Nuclei (%) [1]: 7.16% and 18.35%
Population Tubulin-Different-Phenotype (%) [1]: 0.6% and 0%
Population Apoptotic (%) [2]: 38.46% and 41.03%
Population Fragmented Nuclei (%) [2]: 1.89% and 3.8%
Population Healthy Nuclei (%) [2]: 82.78% and 75%
Population Hoechst High Intensity Objects (%) [2]: 0%
Population Membrane Permeable-Phenotype (%) [2]: 8.26% and 7.25%
Population Mitotic Cells (%) [2]: 61.54% and 58.97%
Population Normal (%) [2]: 100%
Population Pyknosed Nuclei (%) [2]: 15.33% and 21.2%
Population Tubulin-Different-Phenotype (%) [2]: 15.38% and 10.87%
Total Cell Count [2]: 424 and 184
Population Apoptotic (%) [3]: 34.62% and 40%
Population Fragmented Nuclei (%) [3]: 0.86% and 3.12%
Population Healthy Nuclei (%) [3]: 87.96% and 85.16%
Population Hoechst High Intensity Objects (%) [3]: 0%
Population Membrane Permeable-Phenotype (%) [3]: 0.49% and 4.59%
Population Mitochondria Different-Phenotype (%) [3]: 0.24% and 2.75%
Population Mitotic Cells (%) [3]: 65.38% and 60%
Population Normal (%) [3]: 100%
Population Pyknosed Nuclei (%) [3]: 11.18% and 11.72%
Population Tubulin-Different-Phenotype (%) [3]: 0.73% and 0%
Population Apoptotic (%) [4]: 27.97% and 41.07%
Population Fragmented Nuclei (%) [4]: 1.32% and 3.03%
Population Healthy Nuclei (%) [4]: 76.5% and 68.69%
Population Hoechst High Intensity Objects (%) [4]: 0%
Population Membrane Permeable-Phenotype (%) [4]: 2.7% and 6.62%
Population Mitotic Cells (%) [4]: 72.03% and 58.93%
Population Normal (%) [4]: 100%
Population Pyknosed Nuclei (%) [4]: 22.18% and 28.28%
Population Tubulin-Different-Phenotype (%) [4]: 15.72% and 8.82%
Total Cell Count [4]: 532 and 198
Population Apoptotic (%) [5]: 38.1% and 52%
Population Fragmented Nuclei (%) [5]: 2.24% and 2.58%
Population Healthy Nuclei (%) [5]: 88.37% and 84.54%
Population Hoechst High Intensity Objects (%) [5]: 0%
Population Membrane Permeable-Phenotype (%) [5]: 0.63% and 0.61%
Population Mitochondria Different-Phenotype (%) [5]: 0% and 2.44%
Population Mitotic Cells (%) [5]: 61.9% and 48%
Population Normal (%) [5]: 100%
Population Pyknosed Nuclei (%) [5]: 9.4% and 12.89%
Population Tubulin-Different-Phenotype (%) [5]: 1.14% and 1.22%
Population Apoptotic (%) [6]: 45.97% and 47.78%
Population Fragmented Nuclei (%) [6]: 2.08% and 1.2%
Population Healthy Nuclei (%) [6]: 81.79% and 62.65%
Population Hoechst High Intensity Objects (%) [6]: 0%
Population Membrane Permeable-Phenotype (%) [6]: 2.38% and 2.56%
Population Mitotic Cells (%) [6]: 54.03% and 52.22%
Population Normal (%) [6]: 100%
Population Pyknosed Nuclei (%) [6]: 16.12% and 36.14%
Population Tubulin-Different-Phenotype (%) [6]: 13.35% and 7.69%
